{"source": "ChEMBL document CHEMBL4354879", "about": "“Bioisosteric Discovery of NPA101.3, a Second-Generation RET/VEGFR2 Inhibitor Optimized for Single-Agent Polypharmacology” (J Med Chem, 2020)", "key": {"[1]": {"molecular_target": "Proto-oncogene tyrosine-protein kinase receptor Ret (Homo sapiens, UniProt P07949)", "sequence (P07949 whole entry, the tested form may be a part)": "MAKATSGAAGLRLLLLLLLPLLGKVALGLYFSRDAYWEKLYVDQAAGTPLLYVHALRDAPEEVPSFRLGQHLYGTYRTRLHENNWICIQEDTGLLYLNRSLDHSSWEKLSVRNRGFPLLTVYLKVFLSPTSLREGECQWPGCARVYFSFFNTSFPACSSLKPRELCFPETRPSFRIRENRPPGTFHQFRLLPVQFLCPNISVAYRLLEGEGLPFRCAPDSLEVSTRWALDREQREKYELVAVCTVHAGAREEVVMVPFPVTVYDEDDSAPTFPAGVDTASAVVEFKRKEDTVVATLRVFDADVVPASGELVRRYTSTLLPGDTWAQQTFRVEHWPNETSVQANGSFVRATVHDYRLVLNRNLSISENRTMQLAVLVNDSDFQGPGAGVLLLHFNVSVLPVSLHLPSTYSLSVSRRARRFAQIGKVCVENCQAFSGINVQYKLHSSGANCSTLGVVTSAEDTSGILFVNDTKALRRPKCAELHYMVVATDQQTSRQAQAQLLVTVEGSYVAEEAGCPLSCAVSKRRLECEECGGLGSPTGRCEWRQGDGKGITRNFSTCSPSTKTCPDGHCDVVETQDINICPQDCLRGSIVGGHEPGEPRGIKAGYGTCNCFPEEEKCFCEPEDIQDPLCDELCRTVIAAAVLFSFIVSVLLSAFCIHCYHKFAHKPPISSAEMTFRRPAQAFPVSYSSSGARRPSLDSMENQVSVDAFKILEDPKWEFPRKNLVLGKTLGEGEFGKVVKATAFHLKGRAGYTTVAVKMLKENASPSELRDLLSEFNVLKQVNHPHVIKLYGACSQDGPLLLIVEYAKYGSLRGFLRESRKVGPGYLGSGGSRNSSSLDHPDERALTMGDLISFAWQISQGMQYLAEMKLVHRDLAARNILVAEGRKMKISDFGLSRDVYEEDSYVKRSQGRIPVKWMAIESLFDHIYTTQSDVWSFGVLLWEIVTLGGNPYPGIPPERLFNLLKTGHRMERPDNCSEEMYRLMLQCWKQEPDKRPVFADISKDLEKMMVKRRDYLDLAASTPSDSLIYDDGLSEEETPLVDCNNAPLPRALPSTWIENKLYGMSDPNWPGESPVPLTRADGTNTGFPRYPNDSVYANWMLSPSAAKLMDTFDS", "assay": "Inhibition of recombinant human GST-tagged RET cytoplasmic domain (658 to 1114 residues) expressed in baculovirus expression system using 5'FAM-EPLYWSFPA as substrate preincubated for 60 mins followed by substrate addition by microfluidic assay"}, "[2]": {"molecular_target": "Tyrosine-protein kinase Lyn (Homo sapiens) (UniProt P07948)", "sequence (P07948 2-512 limits assumed)": "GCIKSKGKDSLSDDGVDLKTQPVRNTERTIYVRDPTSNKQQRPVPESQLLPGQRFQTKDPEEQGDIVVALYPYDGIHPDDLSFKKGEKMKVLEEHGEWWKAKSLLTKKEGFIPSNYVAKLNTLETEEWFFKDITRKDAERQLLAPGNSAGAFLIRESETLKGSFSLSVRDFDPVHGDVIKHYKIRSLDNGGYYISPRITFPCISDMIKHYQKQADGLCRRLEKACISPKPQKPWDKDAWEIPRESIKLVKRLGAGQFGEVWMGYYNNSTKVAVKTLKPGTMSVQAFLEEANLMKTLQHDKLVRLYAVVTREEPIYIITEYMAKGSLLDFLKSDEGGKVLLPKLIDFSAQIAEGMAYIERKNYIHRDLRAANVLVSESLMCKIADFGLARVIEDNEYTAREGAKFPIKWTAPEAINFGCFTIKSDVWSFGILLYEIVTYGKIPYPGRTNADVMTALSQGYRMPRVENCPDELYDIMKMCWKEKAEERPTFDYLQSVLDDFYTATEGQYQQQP", "assay": "Binding affinity to wild-type human partial length LYN (C219 to Q511 residues) expressed in bacterial expression system at 100 nM by Kinomescan method relative to control"}, "[3]": {"molecular_target": "T1, SHC-transforming protein 1 (Homo sapiens) (UniProt P29353)", "T1 sequence (whole entry)": "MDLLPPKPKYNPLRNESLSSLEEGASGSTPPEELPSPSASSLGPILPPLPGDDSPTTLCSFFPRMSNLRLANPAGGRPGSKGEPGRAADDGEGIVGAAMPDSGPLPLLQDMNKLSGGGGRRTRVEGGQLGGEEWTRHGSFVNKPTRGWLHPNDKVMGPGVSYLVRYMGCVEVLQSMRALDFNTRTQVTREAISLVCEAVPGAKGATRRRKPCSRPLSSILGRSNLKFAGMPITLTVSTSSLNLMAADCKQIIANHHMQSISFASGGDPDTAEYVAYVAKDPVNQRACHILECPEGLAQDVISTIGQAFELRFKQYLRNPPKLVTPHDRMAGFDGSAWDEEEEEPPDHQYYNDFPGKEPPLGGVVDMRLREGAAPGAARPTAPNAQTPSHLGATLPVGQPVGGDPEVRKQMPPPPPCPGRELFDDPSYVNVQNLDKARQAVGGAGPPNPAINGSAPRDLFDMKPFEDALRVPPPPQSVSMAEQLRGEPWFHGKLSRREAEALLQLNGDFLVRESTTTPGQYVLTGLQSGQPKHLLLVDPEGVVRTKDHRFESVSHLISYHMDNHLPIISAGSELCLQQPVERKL", "assay": "Effect on SHC phosphorylation in RET deficient human Nthy-ori 3-1 cells at 1 to 100 nM measured after 2 hrs by western blot analysis"}, "[4]": {"test_system": "Proto-oncogene tyrosine-protein kinase receptor Ret (Homo sapiens), P07949 [C634R]", "sequence (P07949 whole entry C634R, canonical isoform)": "as the sequence (P07949 whole entry, the tested form may be a part) above, with C634R counted along it", "assay": "Inhibition of RET isoform 9 C634R mutant (unknown origin) expressed in rat Rat1 assessed as reduction in RET phosphorylation at Y1062 residue at 0.3 nM measured after 2 hrs by Western blot analysis", "format": "cell-based", "procedure,_shortened": "(§1)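 RAT1 fibroblasts expressing RET-9 C634R, serum-starved, treated 2 h with 0.1–10.0 nM; 50 μg lysate blotted for RET pY905 and pY1062, normalized to total RET; ECL detection.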"}, "[5]": {"test_system": "Proto-oncogene tyrosine-protein kinase receptor Ret (Homo sapiens), P07949 [C634R]", "assay": "Inhibition of RET isoform 9 C634R mutant (unknown origin) expressed in rat Rat1 assessed as reduction in RET phosphorylation at Y1062 residue at 3 nM measured after 2 hrs by Western blot analysis", "format": "cell-based", "procedure,_shortened": "as §1"}, "[6]": {"test_system": "Proto-oncogene tyrosine-protein kinase receptor Ret (Homo sapiens), P07949 [M918T]", "sequence (P07949 whole entry M918T, canonical isoform)": "as the sequence (P07949 whole entry, the tested form may be a part) above, with M918T counted along it", "assay": "Inhibition of RET isoform 9 M918T mutant (unknown origin) expressed in rat Rat1 assessed as reduction in RET phosphorylation at Y905 residue at 1 to 100 nM measured after 2 hrs by Western blot analysis", "format": "cell-based", "procedure,_shortened": "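Serum-starved RAT1 (RET point mutants) or NIH3T3 (RET rearrangements) cells expressing short RET-9 isoform, treated 2 h; 50 μg total lysate immunoblotted with anti-phospho-Y1062 and anti-phospho-Y905 RET antibodies, normalized to total RET; ECL detection. Compound from 50 mM DMSO stock diluted in growth medium.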"}, "[7]": {"molecular_target": "Vascular endothelial growth factor receptor 2 (Homo sapiens, UniProt P35968)", "sequence (P35968 whole entry)": "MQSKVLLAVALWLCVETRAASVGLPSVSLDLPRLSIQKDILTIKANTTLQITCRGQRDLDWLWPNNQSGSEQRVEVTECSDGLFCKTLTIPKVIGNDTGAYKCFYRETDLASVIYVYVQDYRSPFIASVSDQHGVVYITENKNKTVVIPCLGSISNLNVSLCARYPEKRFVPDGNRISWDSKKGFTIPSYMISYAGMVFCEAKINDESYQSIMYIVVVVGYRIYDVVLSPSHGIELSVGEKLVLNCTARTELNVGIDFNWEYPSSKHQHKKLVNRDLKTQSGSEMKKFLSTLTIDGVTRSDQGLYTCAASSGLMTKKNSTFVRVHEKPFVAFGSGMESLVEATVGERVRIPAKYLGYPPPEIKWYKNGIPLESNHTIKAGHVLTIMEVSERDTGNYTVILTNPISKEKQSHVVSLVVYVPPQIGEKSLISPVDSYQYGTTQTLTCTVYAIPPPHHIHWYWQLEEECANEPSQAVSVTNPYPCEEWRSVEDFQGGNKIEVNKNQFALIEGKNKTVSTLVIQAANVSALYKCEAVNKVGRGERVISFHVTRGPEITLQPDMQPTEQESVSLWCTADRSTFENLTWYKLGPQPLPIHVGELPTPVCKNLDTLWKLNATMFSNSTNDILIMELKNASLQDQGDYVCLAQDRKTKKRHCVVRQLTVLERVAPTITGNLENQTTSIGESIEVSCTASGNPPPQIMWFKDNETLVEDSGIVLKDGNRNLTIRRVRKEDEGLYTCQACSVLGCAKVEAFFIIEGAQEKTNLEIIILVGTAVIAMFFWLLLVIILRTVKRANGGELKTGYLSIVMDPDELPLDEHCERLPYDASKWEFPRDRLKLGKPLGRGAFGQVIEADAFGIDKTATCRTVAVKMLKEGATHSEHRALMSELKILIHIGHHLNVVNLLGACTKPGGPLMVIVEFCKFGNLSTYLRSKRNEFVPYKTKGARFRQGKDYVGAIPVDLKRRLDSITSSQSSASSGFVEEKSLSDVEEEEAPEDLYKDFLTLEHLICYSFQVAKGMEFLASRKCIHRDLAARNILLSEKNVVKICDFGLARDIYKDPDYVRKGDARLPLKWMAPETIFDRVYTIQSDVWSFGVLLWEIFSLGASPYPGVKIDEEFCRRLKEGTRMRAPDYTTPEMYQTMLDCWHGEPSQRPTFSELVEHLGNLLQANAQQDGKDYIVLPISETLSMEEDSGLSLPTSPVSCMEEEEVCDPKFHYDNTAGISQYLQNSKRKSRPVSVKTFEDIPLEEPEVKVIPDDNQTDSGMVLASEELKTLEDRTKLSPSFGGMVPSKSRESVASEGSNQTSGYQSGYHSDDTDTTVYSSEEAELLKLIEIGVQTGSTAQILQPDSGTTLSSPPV", "assay": "Inhibition of recombinant human VEGFR2 expressed in HEK293 cells assessed as reduction in VEGFA-induced VEGFR2 autophosphorylation at 1 to 10 nM preincubated for 2 hrs followed by VEGFA-stimulation and measured after 15 mins by Western blot analysis", "format": "cell-based", "procedure,_shortened": "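HEK293 transiently transfected with human VEGFR2; 36 h post-transfection serum-starved 12 h, compound or vehicle 2 h, then VEGFA 100 ng/mL for 15 min; lysates blotted for phospho-VEGFR2, normalized to total VEGFR2.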"}, "[8]": {"test_system": "Proto-oncogene tyrosine-protein kinase receptor Ret (Homo sapiens), P07949 [M918T]", "assay": "Inhibition of Ret isoform 9 M918T mutant in human MZ-CRC-1 cells assessed as reduction in phosphorylation at Y1062 residue at 0.3 to 30 nM measured after 2 hrs by Western blot analysis", "format": "cell-based"}, "[9]": {"test_system": "Proto-oncogene tyrosine-protein kinase receptor Ret (Homo sapiens), P07949 [M918T]", "assay": "Inhibition of RET […] M918T mutant (unknown origin) expressed in mouse BAF3 cells assessed as reduction in RET phosphorylation at Y1062 residue at 0.3 to 30 nM measured after 2 hrs by Western blot analysis", "format": "cell-based", "procedure,_shortened": "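Ba/F3 cells stably expressing long-isoform RET-51 mutants (electroporation), cultured in RPMI/10% FCS without IL-3; RET phosphorylation read by Western blot with anti-phospho-Y905 and anti-phospho-Y1062 antibodies, ECL detection.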"}, "8505C": {"test_system": "8505C", "assay": "Effect on MAPK phosphorylation in RET deficient human 8505C cells at 1 to 100 nM measured after 2 hrs by western blot analysis", "format": "cell-based"}, "Calu-1": {"test_system": "Calu-1", "assay": "Cytotoxicity against RET deficient human Calu1 cells supplemented with fresh medium containing compound for every 2 to 3 days measured during compound dosing", "format": "functional, cell-based", "procedure,_shortened": "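Human RET-negative lines were seeded in six-well plates at 10000 cells/well, in 5% FCS (Nthy-ori-3-1) or 10% FCS (BCPAP, 8505-C, CALU-1, A549, PC-9). Drug or vehicle was added the day after plating, with medium changed every 2–3 days. Cells were counted every 2–3 days. IC50 was fitted from the last day of the growth curves.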"}, "[10]": {"test_system": "GTPase HRas (Homo sapiens), P01112 [G12V]", "sequence (P01112 whole entry G12V)": "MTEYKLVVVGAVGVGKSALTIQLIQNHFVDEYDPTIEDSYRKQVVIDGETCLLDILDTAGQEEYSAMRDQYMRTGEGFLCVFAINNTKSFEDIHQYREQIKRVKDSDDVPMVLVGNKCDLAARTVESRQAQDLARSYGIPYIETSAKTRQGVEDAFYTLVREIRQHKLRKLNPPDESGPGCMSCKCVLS", "assay": "Inhibition of HRAS G12V mutant (unknown origin) expressed in mouse NIH/3T3 cells assessed as reduction in MAPK phosphorylation up to 100 nM measured after 2 hrs by Western blot analysis", "format": "cell-based"}, "Mus musculus [11]": {"test_system": "Mus musculus", "assay": "In vivo inhibition of RET isoform 9 C634R mutant transfected in mouse NIH/3T3 cells implanted BALB/c nu/nu mouse assessed as reduction in RET phosphorylation at Y1062 residue in tumor at 1 mg/kg, po administered once daily via gavage for 3 days measured 3 hrs post-last dose by Western blot analysis", "format": "functional, organism-based"}, "[12]": {"assay": "Toxicity in BALB/c nu/nu mouse assessed as change in total protein level at 10 mg/kg, po administered daily for 7 days", "format": "organism-based", "settings": "in vivo, 168 h"}, "Mus musculus [13]": {"test_system": "Mus musculus", "assay": "In vivo inhibition of RET isoform 9 C634Y mutant transfected in mouse NIH/3T3 cells implanted BALB/c nu/nu mouse assessed as reduction in SHC phosphorylation at 3 mg/kg, po administered once daily via gavage for 2 days measured 3 hrs post-last dose by Western blot analysis"}, "Mus musculus [14]": {"test_system": "Mus musculus", "assay": "In vivo inhibition of RET isoform 9 C634Y mutant transfected in mouse NIH/3T3 cells implanted BALB/c nu/nu mouse assessed as reduction in RET phosphorylation at Y1062 residue at 3 mg/kg, po administered once daily via gavage for 2 days measured 3 hrs post-last dose by Western blot analysis"}}, "note": "Calls of active or inactive are those of the source. The rule behind the calls is not given here.", "data": [{"smiles": "CC(C)(C)c1cc(NC(=O)Cc2ccc(-n3cnc4cc(-c5ccc(S(C)(=O)=O)cc5)ccc43)cc2)no1", "values": [{"measurement": "IC50", "setting": "[1]", "result": 1, "unit": "nM"}, {"measurement": "Activity", "setting": "[2]", "result": "> 90", "unit": "%"}, {"measurement": "Activity", "setting": "[3]", "result": "inactive"}, {"measurement": "inhibition", "setting": "[4]", "result": "Active"}, {"measurement": "inhibition", "setting": "[5]", "result": 100, "unit": "%"}, {"measurement": "inhibition", "setting": "[6]", "result": "Active"}, {"measurement": "inhibition", "setting": "[7]", "result": "Active"}, {"measurement": "inhibition", "setting": "[8]", "result": "Active"}, {"measurement": "inhibition", "setting": "[9]", "result": "Active"}, {"measurement": "Activity", "setting": "8505C", "result": "inactive"}, {"measurement": "IC50", "setting": "Calu-1", "result": "> 100", "unit": "nM"}, {"measurement": "inhibition", "setting": "[10]", "result": "inactive"}, {"measurement": "inhibition", "setting": "Mus musculus [11]", "result": "Active"}, {"measurement": "Activity", "setting": "[12]", "result": "Non-Toxic"}, {"measurement": "inhibition", "setting": "Mus musculus [13]", "result": "Active"}, {"measurement": "inhibition", "setting": "Mus musculus [14]", "result": "Active"}]}]}
